Assay results taken from ChEMBL document CHEMBL4513216, “Probing the Open Global Health Chemical Diversity Library for Multistage-Active Starting Points for Next-Generation Antimalarials” (ACS Infect Dis, 2020).

assay: Toxicity liver stage against HepG2, at 10uM; format: cell-based; design: test concentration 10 uM, cell line HepG2-A16-CD81EGFP; conditions: human, HepG2-A16-CD81EGFP cells; read-out: INHIBITION
In short: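 Uninfected HepG2-A16-CD81EGFP cells, 3 × 10^3 per well, 1536-well, plated on prespotted compound at 10 μM final, parasite-free screening media added to match infected plates; puromycin 10 μM positive, DMSO 0.5% negative; run in parallel with 48 h PbLuc assay at 37 °C, 5% CO2; viability by CellTiter-Glo luminescence, normalized to controls.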

Row | Structure (SMILES) | cytotoxicity at 10 µM [%]
1 | Cc1n[nH]c(C(=O)NCc2ccnc(OCC(F)(F)F)c2)c1Br | 5.67
2 | CCCn1nnc2c(sc3nc(N4CCOCC4)c4c(c32)CCC4)c1=O | 1.74
3 | CCOc1ccccc1C(=O)NCCC(O)c1ccoc1 (centres undefined) | -16.4
4 | Cc1cc(N2CCCC2)nc(CNS(=O)(=O)Cc2ccccc2)n1 | 7.48
5 | CC(=O)N1CC2(CCN(C(=O)C3CC3)CC2)c2cc(C)ccc21 | 9.94
6 | Cc1cnc(C(=O)N2C[C@H]3CN(Cc4nccs4)C[C@H]3C2)cn1 | -147
7 | CNC(=O)c1sccc1N(C)S(=O)(=O)c1ccc(Cl)cc1 | 14.7
8 | COc1ccc(-c2nc(C)cc(SCC(N)=O)n2)cc1 | 5.64
9 | O=C(Cn1cc(-c2ccccc2)ncc1=O)Nc1ncc[nH]1 | 5.89
10 | CCCc1cc(=O)n(CC(N)=O)c(-n2nc(C)cc2C)n1 | 0.097
11 | Cn1cnnc1S(=O)(=O)C1CCN(S(=O)(=O)c2ccc(F)c(Cl)c2)CC1 | -7.2
12 | CC(=O)Nc1ccc(-n2ccc3nc(N4CCCC4)ncc3c2=O)cc1 | 2.24
13 | Cc1ccc(C(=O)Cc2c(Cl)nc3n(C)c(=O)n(C)c(=O)n23)cc1 | -3.96
14 | CC(=O)Nc1ncc(S(=O)(=O)Nc2ccc3c(c2)OCCO3)s1 | 2.93
15 | CC(C)C[C@H](N)COc1cccc(F)c1Oc1cccc(Cl)c1 | 86.1
16 | CN(C)c1cc(C2CCCN(S(=O)(=O)c3cn[nH]c3)C2)ccn1 (centres undefined) | -0.24
17 | CN1CCC(c2cccc(Cc3ccccc3)n2)CC1 | -9.24
18 | Cc1ccsc1CN1CCc2c(nc(N3CCCCC3C)[nH]c2=O)C1 (centres undefined) | -3.42
19 | Cn1cc(C(=O)N2CCCC(Cc3cccc4ncccc34)C2)cn1 (centres undefined) | 4.88
20 | CCc1cc(N2CCC(Nc3ccc(Cl)cn3)CC2)ncn1 | 49.1
21 | CNC(=O)C(C)CN(C)C(=O)Nc1cc(F)cc(Br)c1 (centres undefined) | 4.25
22 | Cn1cc(Nc2cccc(C(=O)N(CC(N)=O)C3CCCC3)c2)cn1 | -1.78

Row | Structure (SMILES) | cytotoxicity at 10 µM [%]
23 | O=C(CCNCc1cccc(O)c1)N1CCc2sccc2C1 | 16
24 | CN(CCOc1cccc(S(C)(=O)=O)c1)c1ccccc1 | 2.3
25 | Cc1cc(C)n(C2CN(c3nc(-c4ccncc4)nc4c3CCC4)C2)n1 | -33.6
26 | NC(=O)c1ccnc(N2CCN(Cc3ccc(F)cc3Cl)CC2)c1 | 40.8
27 | Cc1cc(N(C)CC2COc3ccccc3O2)nc(C)n1 (centres undefined) | 38.7
28 | CCSc1cccc(NCc2cccnc2)c1 | 0.14
29 | CNC(=O)c1cccnc1NCc1ccc(Cn2ccnc2)cc1 | 90.3
30 | CC(NC1(CNC(=O)CC2CCCC2)CCOCC1)c1ccccc1 (centres undefined) | -1.67
31 | Cc1ncc(CN2CCC(c3nc4cc(Cl)ccc4o3)CC2)s1 | 51.7
32 | Cc1nc(C2CCCN(C(=O)c3cc(C)sc3C)C2)no1 (centres undefined) | 6.86
33 | Cc1ccccc1CN(C)C(=O)CN1CCCCC1Cn1cncn1 (centres undefined) | 8.44
34 | Cc1cc(N2CCC(N(C)C(=O)c3ccc(C#N)cc3)CC2)nc(C)n1 | 26.7
35 | CCOC(C)c1noc(CN2CCN(c3ccncc3)CC2)n1 (centres undefined) | -10.6
36 | COCC1CN(c2ccc3c(Cl)ccnc3c2F)CCO1 (centres undefined) | 25
37 | COCCOc1ccccc1CNCC1COC2(CCCC2)O1 (centres undefined) | -143
38 | COCCOc1ccc(CNc2nc3ccccc3nc2N)cn1 | 33.9
39 | CC(C)(C)c1ncc(CNc2ccccc2SCCC(N)=O)s1 | 55.4
40 | CC(=O)N1CCC(C(=O)NCc2ncc(-c3ccccc3)o2)CC1 | -63.8
41 | NC(=O)c1cccc(CCNCc2cnc(C3CCC3)s2)c1 | 21.9
42 | CN(Cc1ccc(Cl)s1)C(=O)CN(C)C1CCCc2ccccc21 (centres undefined) | 21.4
43 | Cc1ccc(C)c(OCC(O)CN(C)CC(=O)Nc2cc(C)on2)c1 (centres undefined) | -14.4
44 | CC(C)(C)c1nc(NS(=O)(=O)c2ccccc2F)no1 | -1.45

Row | Structure (SMILES) | cytotoxicity at 10 µM [%]
45 | CC(C)(C)c1nc(NS(=O)(=O)c2cccc(F)c2)no1 | -10.8
46 | Cc1nc(C(=O)NC2CCN(CCOc3ccc(Br)cc3)CC2)cs1 | 13
47 | CCSc1cncc(NCc2ccc(N3CCNC(=O)C3)cc2)n1 | 15.7
48 | N#Cc1c(Cl)nsc1NCC1(c2ccccc2)CCC1 | 26.7
49 | O=C(CN1CCCC(c2ccn[nH]2)C1)Nc1nc2c(s1)CCC2 (centres undefined) | -42.4
50 | COc1cc(N2CC[C@@H]3[C@@H](CC2)OCCN3CC2CC2)ncn1 | -107
51 | COCC1CN(c2ncccn2)Cc2cnn(CC3CC3)c21 (centres undefined) | 6.68
52 | COCC(=O)N1CCC2(COCc3cnc(N4CCOCC4)nc32)C1 (centres undefined) | -65
53 | O=C(c1ccco1)N1CCO[C@@H]2CN(c3ccccc3)CC[C@@H]2C1 | -67.7
54 | c1ccc(NCc2cnc3n2CCN(C2CCOC2)CC3)nc1 (centres undefined) | -70.5
55 | C[C@@H]1CN(c2nc(N)nc3c2CCC3)CC[C@@]1(O)C1CCC1 | 36.9
56 | Cc1nc(CCNC(=O)c2cc(C(C)C)nn2C)sc1C | 22.4
57 | COc1cc(Oc2ccc(C#N)cn2)ccc1CN1CCCC1 | 32.2
58 | COc1ccc(CN2CCC=C(C(C)NC(C)=O)C2)cc1 (centres undefined) | -5.5
59 | Cc1nc(N2CCC3(CCCN(C(C)C)C3=O)C2)c2sccc2n1 (centres undefined) | 18.6
60 | Fc1ccccc1CC1CCN(Cc2cscn2)CC1 | -5.71
61 | C(=C\c1ccc(CN2CCCC2)cn1)/c1ccccc1 | 9.81
62 | COc1ccccc1CCN1CCCC(CN(C)Cc2c[nH]c(C)n2)C1 (centres undefined) | 6.74
63 | COc1ccc(-c2noc(-c3ccc(N4CCC[C@H]4CO)nc3)n2)cc1 | 11.1
64 | CN(C)c1ccc(-c2cc(C(=O)O)cc(S(=O)(=O)NC3CC3)c2)cc1 | 16.5
65 | CN(C)C1CCN(Cc2cnc(S(C)(=O)=O)n2CC2CCCCC2)C1 (centres undefined) | 0.83
66 | COC(=O)CNC(=O)c1cn(Cc2ccccc2F)nn1 | 4.98

Row | Structure (SMILES) | cytotoxicity at 10 µM [%]
67 | CCc1[nH]c2c(CNc3nc(C)cc(NC)n3)cc(C)cc2c1C | -22.4
68 | CN(Cc1cccnc1N)Cc1cccc2ncccc12 | 53.8
69 | COc1ccc2c(c1)C(C(=O)N(C)CCc1cnn(C)c1)CC(=O)N2 (centres undefined) | -57.2
70 | CN1CC(c2ccccc2)CC2(CCN(C(=O)c3cccnn3)CC2)C1 (centres undefined) | -8.92
71 | CNc1nc(C(=O)N2CCN(c3ccc(Cl)c(Cl)c3)CC2)cs1 | 13.9
72 | O=C1O[C@@H]2CN(c3ncccn3)C[C@@H]2N1CCCc1ccc(F)cc1 | -0.74
73 | CC(C)N1CC(NC(=O)c2ccc(Cl)s2)CC1=O (centres undefined) | -8.51
74 | CC(C)N(CCNc1nc(C2CCCC2)nc2c1cnn2C)C(C)C | 5.29
75 | O=C(c1ncoc1C1CC1)N1CCCN(CCCc2ccccc2)CC1 | -2.78
76 | CSc1nccc(N2CCC3(CCCN(CCc4ccccc4)C3)C2)n1 (centres undefined) | 16.2
77 | OCC1(CC2CCCCO2)CCN(c2cnc3ccccc3n2)CC1 (centres undefined) | 21.1
78 | COCCN(C)C[C@@H]1CN(C(=O)c2c(F)ccc(OC)c2F)C[C@@H]1CO | 0.45
79 | COCc1cc(N2CCc3onc(-c4cccc(OC)c4)c3C2)ncn1 | 14.4
80 | CC(=O)Cn1c(C)cc(=O)c2cc(F)ccc21 | -4.46
81 | Cc1cnccc1N1CCN(c2nccc(CCC(F)(F)F)n2)CC1 | 4.91
82 | Oc1ccc(N2CCC(Cc3ccccc3)CC2)nn1 | 45.4
83 | CCC(Nc1nccc(C2CCCC2)n1)c1ccncc1 (centres undefined) | -63.8
84 | CCn1cc(NC(=O)c2cccc(CN3C[C@@H](C)O[C@@H](C)C3)c2)nn1 | 1.31
85 | COc1cccc(-c2noc(C3CCN(Cc4cn(C)nc4C)C3)n2)c1 (centres undefined) | 11.4
86 | O=C1NCCN1C1CCN(Cc2nc(-c3ccsc3)no2)CC1 | 44.8
87 | CCNC(=O)N(C)C1CCN(Cc2ncc(C)c(OC)c2C)CC1 | -0.514
88 | CCOc1ccc(OCCN2CCC(N3CCNC3=O)CC2)cc1 | 41.3

Row | Structure (SMILES) | cytotoxicity at 10 µM [%]
89 | COc1cc(CNCc2ccnc(N3CCCCC3)c2)cc(OC)c1 | 28.9
90 | Cc1cccc(-c2nc(CN3CCCC3Cn3cc(C)cn3)no2)c1 (centres undefined) | -1.82
91 | CN(Cc1ncc(C(C)(C)C)o1)CC1CCCN1c1cccnn1 (centres undefined) | -5.52
92 | c1ccc(OCCCN2CCN(c3ccc4nncn4n3)CC2)cc1 | -0.421
93 | N#Cc1ccc(N2CCN(C(=O)c3cc(C4CC4)[nH]n3)CC2)c(F)c1 | 1.94
94 | Cn1cc(NS(=O)(=O)c2ccc(OC(F)(F)F)cc2)ccc1=O | 33.4
95 | CC(C)N(CC(N)=O)Cc1csc(COc2ccc(F)cc2)n1 | 33.9
96 | Cc1nc(C)n(CC2CCCN(c3ncnc4ccsc34)C2)n1 (centres undefined) | 42.4
97 | Cc1ccc(CN(CCCn2ccnc2)Cc2cccs2)s1 | -17.6
98 | O=C(N1CCOCC1)[C@@]12CCO[C@@H]1CCN(Cc1ccncc1)C2 | -1.2
99 | CCN1C[C@H]2[C@@H](C1)N(c1ncc(F)cn1)CC[C@H]2OC | 3.5
100 | FC1(F)CCN(Cc2ccccn2)CC12CCN(c1cccnc1)C2 (centres undefined) | 25.5
101 | CCN1C[C@@H]2[C@@H](OC)CCN(C(=O)c3cc(C)nn3CC)[C@@H]2C1 | -118
102 | CNC(=O)c1cc2c(nc1NCC(C)C)CCN(c1ncccn1)CC2 | -157
103 | c1cc(CO[C@H]2CC[C@H]3[C@H]2OCCN3Cc2nccs2)ccn1 | -109
104 | Cn1cc(CN2C[C@@H]3OCCN(c4ncccn4)[C@@H]3C2)cn1 | -75.1
105 | O=C(c1ccc(F)cc1)N1CCN2C[C@H](OCc3cccnc3)C[C@H]2C1 | -85.1
106 | CN(Cc1ccco1)[C@@H]1CN(Cc2ccc(F)cc2)[C@@H]2CCCO[C@H]12 | -70.6
107 | O=C(N1CCCC1)N1CCC2(CC1)CN(c1cccnc1)C(=O)CO2 | -99.6
108 | O=C(c1ccco1)N1CCO[C@@H]2CN(CC3CC3)CC[C@@H]2C1 | -67.9
109 | C/N=C1\c2cc3cc(OC)ccc3n2CCN1Cc1ccccc1 | 80.4
